Most compounds without a hit are left out; they make up all but 0.9% or so of the library.
RGS8-Gao reg = human RGS8-Galphao interaction regulation; AID 1423; response (percent of control binding), % at 10 µM; multiplexed bead flow cytometry, RGS8-Galphao binding; actives lie on both sides; 220,000 compounds, 0.34% hits; P09471; in the data active = response below about 60% or above about 140%; inactive = in between;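 also: Galphao activated as the GDP aluminium fluoride complex binding bead-coupled RGS8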
ABCG2 block = inhibitors of human ABCG2 transporter, ABCB1 counter-screen | AID 1325 | IgMXP3 cells, JC-1 efflux, flow cytometry | Q9UNQ0 | 190,000 compounds, 0.1% hits | inhibition, % at 6.6 µM;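 active = inhibition above 80%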
Target sequence (Q9UNQ0 whole entry, looked up): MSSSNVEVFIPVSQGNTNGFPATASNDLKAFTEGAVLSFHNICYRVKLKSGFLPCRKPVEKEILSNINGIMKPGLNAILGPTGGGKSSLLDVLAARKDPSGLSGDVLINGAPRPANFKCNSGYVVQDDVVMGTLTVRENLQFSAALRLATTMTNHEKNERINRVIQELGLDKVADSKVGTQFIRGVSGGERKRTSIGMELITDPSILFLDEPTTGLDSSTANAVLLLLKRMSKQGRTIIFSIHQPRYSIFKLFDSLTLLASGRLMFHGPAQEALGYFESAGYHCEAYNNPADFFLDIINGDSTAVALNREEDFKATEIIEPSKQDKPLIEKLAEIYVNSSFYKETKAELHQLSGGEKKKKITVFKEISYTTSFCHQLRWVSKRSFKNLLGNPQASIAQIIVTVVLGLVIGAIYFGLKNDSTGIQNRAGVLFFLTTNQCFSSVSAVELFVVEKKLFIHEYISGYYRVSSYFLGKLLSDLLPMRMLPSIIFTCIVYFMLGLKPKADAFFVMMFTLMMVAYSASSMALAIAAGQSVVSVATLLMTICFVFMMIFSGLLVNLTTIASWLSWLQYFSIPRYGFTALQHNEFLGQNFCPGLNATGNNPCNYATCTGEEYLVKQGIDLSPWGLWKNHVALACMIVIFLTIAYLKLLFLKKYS
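System: two drug-resistant human cell lines, ABCG2 and ABCB1; controls: nicardipine high and DMSO low controls; times: 10 min exposure at 25 °C with rotation, no wash; detection: flow cytometry of retained JC-1 fluorescence; read-out basis: percent efflux inhibition, scaled nicardipine 100% to DMSO 0%; doses: one concentration, 6.6 µM final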
RGS4-Gao reg = human RGS4-Galphao interaction regulation | Multiplexed bead flow cytometry, RGS4-Galphao binding; actives lie on both sides | binding response (% of control), % at 10 µM | 220,000 compounds, 0.33% hits | AID 1415; in the data active = binding response below about 49% or above about 150%; inactive = in between;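 also: fluorescent Galphao activated with aluminum fluoride binding bead-coupled RGS4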
RGS16-Gao = modulates binding between human RGS16 and Galphao | O15492+P09471 | AID 1441 | bead-based flow cytometry RGS16-Galphao binding, fluorescence; actives lie on both sides | binding response (% of control), % at 10 µM | 220,000 compounds, 0.38% hits;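 also: Galphao activated by GDP with aluminum fluoride before binding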
RGS7-Gao = human RGS7-Galphao interaction regulation. AID 1439. binding response (% of control), % at 10 µM. Multiplexed bead flow cytometry, RGS7-Galphao binding; actives lie on both sides. 220,000 compounds, 0.35% hits; in the data active = binding response below about 49% or above about 150%; inconclusive = no clear call, values can overlap the other calls; inactive = in between;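 also: fluorescent Galphao held in activated GDP-AlF4 state binding bead-coupled RGS7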
ABCB1 block = inhibitors of human ABCB1 transporter, ABCG2 counter-screen | 190,000 compounds, 0.067% hits | CCRF-Adr cells, JC-1 efflux, flow cytometry | inhibition, % at 6.6 µM | AID 1326; in the data active = inhibition above about 40%;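 also: higher value means more JC-1 retained so stronger ABCB1 efflux block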
RGS4-Gao HTS = modulates binding between human RGS4 and Galphao; shares compounds with RGS16-Gao; multiplexed bead flow cytometry, RGS–Galpha-o binding; 1,600 compounds, 99% hits; RGS4–Galpha-o binding response, % at 10 µM;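 also: fluorescently labeled Galpha-o bound to GDP with aluminium fluoride binding biotinylated RGS beads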
Biotin-avidin = biotin-avidin bead binding disruption counter-screen. shares compounds with RGS16-Gao. streptavidin beads, fluorescein-biotin binding, flow cytometry. inhibition, % at 10 µM. 1,700 tested, under 10 active. AID 1783;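 active = inhibition above 50%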;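 also: median green fluorescence of gated singlet beads compared with DMSO control wells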
RGS8-Gao single = confirmation of regulators of human RGS8-Galphao interaction | binding response (% of control), % at 10 µM | shares compounds with RGS16-Gao | bead-based flow cytometry RGS8-Galphao binding, fluorescence; actives lie on both sides | 1,700 compounds, 3% hits; in the data active = binding response below about 72% or above about 130%; inactive = in between;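 also: Galphao activated as GDP AlF4 complex before binding bead RGS8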
RGS7-Gao single = RGS7-Galphao interaction regulation, single point confirmation; AID 1837; bead-based flow cytometry RGS7-Galphao binding; actives lie on both sides; response (percent of control binding), % at 10 µM; 1,700 compounds, 7.8% hits; shares compounds with RGS16-Gao; in the data active = response below about 75% or above about 130%; inactive = in between;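 also: fluorescent Galphao activated with GDP and aluminum fluoride binding bead-coupled RGS7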
RGS16-Gao conf = RGS16-Galphao interaction regulation, single point confirmation. shares compounds with RGS16-Gao. bead-based flow cytometry, RGS16-Galphao binding; actives lie on both sides. response (% of control binding), % at 10 µM. 1,700 compounds, 4% hits. AID 1838; in the data active = response below about 74% or above about 130%; inactive = in between;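 also: Galphao activated as the GDP aluminium fluoride complex binding bead-coupled RGS16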
RGS4-Gao confirm = confirmation of regulators of human RGS4-Galphao interaction; shares compounds with RGS16-Gao; RGS4-Galphao binding, multiplexed bead flow cytometry; actives lie on both sides; binding response (% of control), % at 10 µM; 1,700 compounds, 4% hits; in the data active = binding response below about 74% or above about 130%; inactive = in between
RGS19-Gao single = RGS19-Galphao interaction regulation, single point confirmation | shares compounds with RGS16-Gao | bead-based flow cytometry RGS19-Galphao binding; actives lie on both sides | response (percent of control binding), % at 10 µM | 1,700 compounds, 5% hits; in the data active = response below about 50% or above about 160%; inactive = in between
Each line names hits and unclear results; the compound was inactive in the other large screens (follow-up assays come after a bar, where shown); [ ] = another dose, or the depositor's remark. Unless noted, no rule for the calls is given here.

CC1=C(C(=O)OCC(C)C)C(c2cccc(F)c2)N2C(=O)C(C)SC2=N1 (configuration not stated)	none
CCOC(=O)c1c(C)n(CC)c2ccc(OC(=O)c3ccc([N+](=O)[O-])cc3)cc12	none (no result: RGS7-Gao) | Biotin-avidin inactive | RGS8-Gao single inactive | RGS7-Gao single inactive | RGS16-Gao conf inactive | RGS4-Gao confirm inactive | RGS19-Gao single inactive
Cc1cccc(N2CCN(C(=O)Cn3sc4nc(C)cc(C)c4c3=O)CC2C)c1 (configuration not stated)	RGS16-Gao 21.6 | RGS4-Gao HTS 94.0 | Biotin-avidin inactive | RGS8-Gao single 63.4 | RGS7-Gao single inactive | RGS16-Gao conf 11.8 | RGS4-Gao confirm inactive | RGS19-Gao single 2.5
O=C(COc1ccc2ccccc2c1)NCCc1ccc2c(c1)OCCO2	RGS8-Gao reg 106[activator], RGS4-Gao reg 31, RGS16-Gao 113[activator] | Biotin-avidin inactive | RGS8-Gao single inactive | RGS7-Gao single inactive | RGS16-Gao conf inactive | RGS4-Gao confirm inactive | RGS19-Gao single inactive
CCOC(=O)C1=C(C)Nc2ccccc2N=C1NC(=O)c1ccc(Cl)c(S(=O)(=O)N2CCCC2)c1	RGS7-Gao inconclusive
COc1ccc(S(=O)(=O)Cc2ccc(C(=O)NCCc3ccc(S(N)(=O)=O)cc3)o2)cc1	RGS16-Gao 183[activator] | RGS4-Gao HTS 105 | Biotin-avidin inactive | RGS8-Gao single inactive | RGS7-Gao single inactive | RGS16-Gao conf inactive | RGS4-Gao confirm inactive | RGS19-Gao single inactive
CN(C)C(CNC(=O)c1ccc(S(=O)(=O)N(C)C)cc1)Cc1ccccc1 (configuration not stated)	RGS7-Gao inconclusive
Cc1cc(C)c2c(=O)n(CC(=O)Nc3ccc(Cl)cc3)sc2n1	RGS16-Gao 12.0, RGS7-Gao inconclusive (no result: ABCG2 block, ABCB1 block) | RGS4-Gao HTS 101.5 | Biotin-avidin inactive | RGS8-Gao single 68.3 | RGS7-Gao single inactive | RGS16-Gao conf 14.8 | RGS4-Gao confirm inactive | RGS19-Gao single 16.9
Cc1cc(OC(=O)c2ccc(S(=O)(=O)N3CCCC3)cc2)c([N+](=O)[O-])c(=O)[nH]1	RGS8-Gao reg 142[activator] | RGS4-Gao HTS 112 | Biotin-avidin inactive | RGS8-Gao single inactive | RGS7-Gao single inactive | RGS16-Gao conf inactive | RGS4-Gao confirm inactive | RGS19-Gao single inactive
O=C1CCC(N2C(=O)c3ccccc3C2=O)C(=O)N1 (configuration not stated)	RGS8-Gao reg 46, RGS4-Gao reg 37, RGS7-Gao 23 | Biotin-avidin inactive | RGS8-Gao single inactive | RGS7-Gao single inactive | RGS16-Gao conf inactive | RGS4-Gao confirm inactive | RGS19-Gao single inactive
CCOC(=O)CNNC(=O)Nc1ccc(Cl)c(Cl)c1	RGS8-Gao reg 153[activator], RGS16-Gao 326[activator] (no result: ABCB1 block) | RGS4-Gao HTS 123 | Biotin-avidin inactive | RGS8-Gao single inactive | RGS7-Gao single inactive | RGS16-Gao conf inactive | RGS4-Gao confirm inactive | RGS19-Gao single inactive
Nc1ccc2oc3ccc(N)cc3c(=O)c2c1	RGS8-Gao reg 44.4, RGS4-Gao reg 5.6, RGS7-Gao -13.3 | Biotin-avidin inactive | RGS8-Gao single inactive | RGS7-Gao single inactive | RGS16-Gao conf inactive | RGS4-Gao confirm inactive | RGS19-Gao single inactive
C=CCOC(=O)C(=O)/C=C/c1ccc2c(c1)Cc1ccccc1-2	none
O=C(Cn1ccc(C(F)(F)F)n1)N/N=C/c1ccc(N2CCOCC2)cc1	RGS7-Gao inconclusive
CCCN1CN(c2ccccc2)C(=S)N(c2ccccc2)C1	RGS4-Gao reg 195[activator], RGS7-Gao inconclusive (no result: ABCG2 block, ABCB1 block) | Biotin-avidin inactive | RGS8-Gao single inactive | RGS7-Gao single inactive | RGS16-Gao conf inactive | RGS4-Gao confirm inactive | RGS19-Gao single inactive
CCCOc1ccc(N2C(=O)CC(N(CCOC34CC5CC(CC(C5)C3)C4)C(C)=O)C2=O)cc1 (configuration not stated)	none
NC(=S)N=Nc1c(O)[nH]c2c(Br)cc(Br)cc12	RGS7-Gao inconclusive
COc1cc(/C=N/NC(=O)Cn2ccc(C(F)(F)F)n2)cc(OC)c1OC	RGS8-Gao reg 20, RGS4-Gao reg 31, RGS16-Gao 14, RGS7-Gao 23 | Biotin-avidin inactive | RGS8-Gao single inactive | RGS7-Gao single inactive | RGS16-Gao conf inactive | RGS4-Gao confirm inactive | RGS19-Gao single inactive
Nc1nnc(SCC(=O)OCC(=O)NC23CC4CC(CC(C4)C2)C3)s1	RGS8-Gao reg 13, RGS4-Gao reg 19, RGS16-Gao 7.7, RGS7-Gao inconclusive | Biotin-avidin inactive | RGS8-Gao single inactive | RGS7-Gao single inactive | RGS16-Gao conf inactive | RGS4-Gao confirm inactive | RGS19-Gao single inactive
O=C(CCC1CCCN(C(=O)c2cncs2)C1)NCc1ccc(F)c(F)c1 (configuration not stated)	RGS7-Gao 231.3[activator] | RGS4-Gao HTS 108.8 | Biotin-avidin inactive | RGS8-Gao single inactive | RGS7-Gao single inactive | RGS16-Gao conf inactive | RGS4-Gao confirm inactive | RGS19-Gao single inactive
O=C(N1CCN(c2ccccc2)CC1)C12CC3CC(CC(C3)C1)C2	none
O=C(CN1CCN(C(=O)C2COc3ccccc3O2)CC1)Nc1ccc(F)cc1 (configuration not stated)	RGS7-Gao inconclusive (no result: ABCG2 block, ABCB1 block)
Nc1nnc(/C=C/c2ccccc2Cl)s1	RGS7-Gao inconclusive (no result: ABCG2 block, ABCB1 block)
Cc1cc(C)c2c(=O)n(CC(=O)Nc3cccc(F)c3)sc2n1	RGS16-Gao 17.3, RGS7-Gao inconclusive (no result: ABCG2 block, ABCB1 block) | RGS4-Gao HTS 83.3 | Biotin-avidin inactive | RGS8-Gao single 66.8 | RGS7-Gao single inactive | RGS16-Gao conf 17.3 | RGS4-Gao confirm inactive | RGS19-Gao single 23.8
O=C(CSc1nnc2n1CCCN2)c1ccc(Cl)cc1	RGS8-Gao reg -19, RGS4-Gao reg active[activator], RGS7-Gao -278 | Biotin-avidin inactive | RGS8-Gao single inactive | RGS7-Gao single inactive | RGS16-Gao conf inactive | RGS4-Gao confirm inactive | RGS19-Gao single inactive
Cc1nn(CCCC(=O)NCc2ccc(F)cc2)c(C)c1[N+](=O)[O-]	none
Cc1cc(C)c(C#N)c(N)n1	none (no result: RGS8-Gao reg, RGS4-Gao reg, RGS16-Gao, RGS7-Gao) | Biotin-avidin inactive | RGS8-Gao single inactive | RGS7-Gao single inactive | RGS16-Gao conf inactive | RGS4-Gao confirm inactive | RGS19-Gao single inactive

Screening results from PubChem.
